In BindingDB's records for doi:10.1016/j.bmc.2015.06.007 (Taipei Medical University, 2015):

These compounds were tested against T1, Tumor necrosis factor ligand superfamily member 11 (Mus musculus, UniProt O35235) (assay: Inhibition of recombinant mouse RANKL-induced TRAP activity in mouse RAW264.7 cells using 4-nitrophenyl phosphate as TRAP substrate preincubated for 4 days followed by substrate addition measured after 15 mins by ELISA reader analysis).
T1 sequence (O35235 whole entry): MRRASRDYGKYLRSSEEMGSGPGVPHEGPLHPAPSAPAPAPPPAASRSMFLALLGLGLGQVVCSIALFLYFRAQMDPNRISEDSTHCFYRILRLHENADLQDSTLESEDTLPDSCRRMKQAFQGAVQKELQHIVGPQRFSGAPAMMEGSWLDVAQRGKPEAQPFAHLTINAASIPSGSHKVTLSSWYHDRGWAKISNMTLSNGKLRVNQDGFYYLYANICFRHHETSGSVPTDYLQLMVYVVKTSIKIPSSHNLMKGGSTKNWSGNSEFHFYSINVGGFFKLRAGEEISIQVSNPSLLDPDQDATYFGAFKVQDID
Outline: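 RAW264.7 cells (2 × 10⁴ per well) were cultured 4 days in α-MEM with 10% FBS, 2 mM L-glutamine and murine RANKL 100 ng/mL, with or without compound. Cells were lysed in 0.1% Triton X-100/50 mM Tris-HCl pH 7.2 on ice. They were incubated with 2 mg/mL 4-nitrophenyl phosphate in 0.09 M citrate for 15 min at 37 °C, stopped with 0.1 N NaOH, and read at 405 nm. Protein was measured by BCA.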

Row | Structure (SMILES) | IC50
1 | O=c1oc2ccc(-c3ccc(F)cc3F)cc2c(=O)n1-c1cc(F)ccc1F | 4.31 µM
2 | O=c1oc2ccc(-c3ccc(F)cc3F)cc2c(=O)n1-c1cccc(C(F)(F)F)c1 | 4.29 µM
3 | C#Cc1cccc(-n2c(=O)oc3ccc(-c4ccc(F)cc4F)cc3c2=O)c1 | 3.7 µM
4 | O=c1oc2ccccc2c(=O)n1-c1ccc(Cl)cc1F | 10.6 µM
